The text below walks through data of ChEMBL document CHEMBL1821640, “Novel 1,2,3-triazole derivatives for use against Mycobacterium tuberculosis H37Rv (ATCC 27294) strain” (J Med Chem, 2011).

Structures are written as SMILES. In brackets after ≈: the same amount, converted by molar mass. A value given as a limit tells only on which side of the number the result lay.

The test system of data set [1] is Mycobacterium tuberculosis. Kind of data set: Antimicrobial activity against Mycobacterium tuberculosis H37Rv ATCC 27294 after 5 days by Microplate Alamar blue assay. Type of data set: functional. As to conditions: H37Rv ATCC 27294, 120 h. In outline:
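M. tuberculosis H37Rv grown 24 h at 37 °C, 150 rpm, in Middlebrook 7H9 + 10% OADC, washed, set to 0.1 McFarland and diluted 1:25. Two-fold dilutions in 7H9, final […], 5 days at 37 °C. Resazurin (Alamar Blue)/10% Tween 80 added for 24 h. MIC is the lowest concentration preventing a blue-to-pink change. Triplicates averaged.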

The nature of data set [2]: Cytotoxicity against human HepG2 cells after 24 hrs by MTT assay. The format is cell-based. Particulars: read-out: MLD50. Put shortly:
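HepG2 cells kept in RPMI 1640 with 10% heat-inactivated FCS and gentamicin at 37 °C under 5% CO2. Seeded at 5 × 10^3 cells/well and allowed to adhere for 18 h. Exposed to compound at 200–25 μg/mL for 24 h, then MTT (5 mg/mL solution) for 3 h. Absorbance is taken as % of untreated control after background subtraction, and MLD50 is derived.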

A short description of data set [3]: Cytotoxicity against african green monkey BGMK cells after 24 hrs by MTT assay. The format is cell-based. As to conditions: chlorocebus aethiops, read-out: MLD50.
A short description of data set [4]: Selectivity index, ratio of MDL50 for human HepG2 cells to MIC for Mycobacterium tuberculosis H37Rv ATCC 27294. Type of data set: functional.
Data set [5] can be described thus: Selectivity index, ratio of MDL50 for african green monkey BGM cells to MIC for Mycobacterium tuberculosis H37Rv ATCC 27294. Type of data set: functional.

Turning to `OCc1cn(-c2ccccc2)nn1`, in data set [1], the MIC is above 100 µg/mL.

Compound `OCc1cn(-c2ccc(Cl)cc2)nn1` yielded a minimum inhibitory concentration (MIC) in data set [1] above 100 µg/mL.

As for `O=C(N/N=C/c1cn(-c2ccc(F)cc2)nn1)c1ccncc1`, the CC50 at 24 h in data set [2] and in data set [3] was above 1000 µg/mL in each case. Also, the Ratio in data set [4] and in data set [5] was above 800 throughout. Besides, in data set [1], the MIC was determined as 4 µM.

In the case of `OCc1cn(-c2ccc(F)cc2)nn1`, the MIC in data set [1] is above 100 µg/mL.

Consider `OCc1cn(-c2cccc(Cl)c2)nn1`, for which the MIC in data set [1] was above 100 µg/mL.

In data set [1], `OCc1cn(-c2ccccc2Cl)nn1` displayed a minimum inhibitory concentration (MIC) above 100 µg/mL.

For `Cc1ccc(-n2cc(CO)nn2)cc1`, in data set [1], the MIC is above 100 µg/mL.

For `Cc1cccc(-n2cc(CO)nn2)c1`, the MIC in data set [1] was above 100 µg/mL.

As to `Cc1ccccc1-n1cc(CO)nn1`, in data set [1], the MIC is above 100 µg/mL.

In the case of `O=[N+]([O-])c1ccc(-n2cc(CO)nn2)cc1`, the minimal inhibitory concentration (MIC) in data set [1] was above 100 µg/mL.

In data set [1], `COc1ccc(-n2cc(CO)nn2)cc1` registered an MIC above 100 µg/mL.

For the compound `COc1cccc(-n2cc(CO)nn2)c1`, the minimum inhibitory concentration (MIC) in data set [1] was above 100 µg/mL.

`COc1ccccc1-n1cc(CO)nn1` displayed an MIC in data set [1] above 100 µg/mL.

With `OCc1cn(-c2ccc(Cl)c(Cl)c2)nn1`, the MIC in data set [1] was above 100 µg/mL.

Turning to `OCc1cn(-c2cc(Cl)ccc2Cl)nn1`, the MIC in data set [1] is above 100 µg/mL.

The compound `OCc1cn(-c2cc(Cl)cc(Cl)c2)nn1` returned an MIC in data set [1] above 100 µg/mL.

In data set [1], `N#Cc1ccc(-n2cc(CO)nn2)cc1` displayed an MIC above 100 µg/mL.

For `N#Cc1cccc(-n2cc(CO)nn2)c1`, in data set [1], the MIC was above 100 µg/mL.

In the case of `OCc1cn(-c2ccc(Br)cc2)nn1`, the MIC in data set [1] is above 100 µg/mL.

With `Nc1nnc(-c2cccc(-n3cc(CO)nn3)c2)s1`, the minimum inhibitory concentration (MIC) in data set [1] was above 100 µg/mL.

`O=Cc1cn(-c2ccccc2)nn1` showed an MIC in data set [1] of 144 µM.

Regarding `O=Cc1cn(-c2ccc(F)cc2)nn1`, the MIC in data set [1] turned out to be 131 µM.

On to `O=Cc1cn(-c2ccc(Cl)cc2)nn1`, for which the values for the CC50 at 24 h in data set [2] and in data set [3] were 71 µg/mL (≈ 342 µM) and 97 µg/mL (≈ 467 µM), respectively. Besides, the Ratio in data set [4] is on record as 6; in data set [5], 8. This compound returned an MIC in data set [1] of 60.2 µM.

Compound `O=Cc1cn(-c2ccccc2Cl)nn1` showed an MIC in data set [1] of 241 µM.

`Cc1ccc(-n2cc(C=O)nn2)cc1` displayed an MIC in data set [1] of 66.7 µM.

In data set [1], `Cc1cccc(-n2cc(C=O)nn2)c1` came in with an MIC of 134 µM.

Turning to `Cc1ccccc1-n1cc(C=O)nn1`, inhibition of growth in data set [1] (MIC) required 267 µM.

As to `O=Cc1cn(-c2ccc([N+](=O)[O-])cc2)nn1`, the lowest concentration to inhibit growth in data set [1] (MIC) was 115 µM.

The compound `COc1ccc(-n2cc(C=O)nn2)cc1` showed an MIC in data set [1] of 123 µM.

For the compound `COc1cccc(-n2cc(C=O)nn2)c1`, it took 123 µM to inhibit growth in data set [1] (MIC).

In turn, `COc1ccccc1-n1cc(C=O)nn1` yielded a minimal inhibitory concentration (MIC) in data set [1] of 246 µM.

With `O=Cc1cn(-c2ccc(Cl)c(Cl)c2)nn1`, the minimal inhibitory concentration (MIC) in data set [1] was found to be 207 µM.

As to `O=Cc1cn(-c2cc(Cl)ccc2Cl)nn1`, the MIC in data set [1] was above 100 µg/mL.

As to `O=C(N/N=C/c1cn(-c2ccccc2)nn1)c1ccncc1`, the CC50 at 24 h in data set [2] and in data set [3] was above 1000 µg/mL each time. The Ratio in data set [4] and in data set [5] was above 400 in each case. The compound further came in with an MIC in data set [1] of 8.5 µM.

In the case of `O=C(N/N=C/c1cn(-c2ccc(Cl)cc2)nn1)c1ccncc1`, the CC50 at 24 h in data set [2] and in data set [3] was above 1000 µg/mL each time. Besides, the Ratio in data set [4] and in data set [5] was above 1612 in each case. In addition, 1.8 µM was the least that counted as inhibitory in data set [1] (MIC).

Regarding `O=C(N/N=C/c1cn(-c2cccc(Cl)c2)nn1)c1ccncc1`, the CC50 at 24 h in data set [2] and in data set [3] was above 1000 µg/mL each time. Also, the Ratio in data set [4] and in data set [5] was above 1612 each time. Also, 1.8 µM was the least that counted as inhibitory in data set [1] (MIC).

With `O=C(N/N=C/c1cn(-c2ccccc2Cl)nn1)c1ccncc1`, the CC50 at 24 h in data set [2] was 263 µg/mL (≈ 805 µM); in data set [3], above 1000 µg/mL. The Ratio in data set [4] is 210; in data set [5], above 800. Further, 3.8 µM was the least that counted as inhibitory in data set [1] (MIC).

`Cc1ccc(-n2cc(/C=N/NC(=O)c3ccncc3)nn2)cc1`: the CC50 at 24 h in data set [2] was 118 µg/mL (≈ 385 µM); in data set [3], above 1000 µg/mL. The results for the Ratio in data set [4] and in data set [5] were 94 and above 800, respectively. In addition, the MIC in data set [1] was determined as 4 µM.

Take `Cc1cccc(-n2cc(/C=N/NC(=O)c3ccncc3)nn2)c1`: the CC50 at 24 h is 124 µg/mL (≈ 405 µM) in data set [2] and 262 µg/mL (≈ 855 µM) in data set [3]. Also, the results for the Ratio in data set [4] and in data set [5] were 200 and 422, respectively. In addition, the MIC in data set [1] amounted to 2 µM.

Regarding `Cc1ccccc1-n1cc(/C=N/NC(=O)c2ccncc2)nn1`, the CC50 at 24 h in data set [2] was 314 µg/mL (≈ 1030 µM); in data set [3], above 1000 µg/mL. Also, the results for the Ratio in data set [4] and in data set [5] were 126 and 400, respectively. In data set [1], this compound registered an MIC of 8.1 µM.

On to `O=C(N/N=C/c1cn(-c2ccc([N+](=O)[O-])cc2)nn1)c1ccncc1`, for which the CC50 at 24 h in data set [2] and in data set [3] was above 1000 µg/mL in each case. Also, the Ratio in data set [4] and in data set [5] was above 1612 each time. Moreover, in data set [1], inhibition of growth (MIC) required 1.8 µM.

Turning to `COc1ccc(-n2cc(/C=N/NC(=O)c3ccncc3)nn2)cc1`, the CC50 at 24 h in data set [2] and in data set [3] was above 1000 µg/mL each time. For the same compound, the Ratio in data set [4] and in data set [5] was above 400 in each case. In data set [1], this compound displayed an MIC of 7.7 µM.

As for `COc1cccc(-n2cc(/C=N/NC(=O)c3ccncc3)nn2)c1`, the CC50 at 24 h in data set [3] is above 1000 µg/mL. Moreover, the Ratio in data set [5] is on record as above 800. For the same compound, in data set [1], the MIC came to 3.8 µM.

Turning to `COc1ccccc1-n1cc(/C=N/NC(=O)c2ccncc2)nn1`, the CC50 at 24 h in data set [2] and in data set [3] was above 1000 µg/mL in each case. Further, the Ratio in data set [4] and in data set [5] was above 1612 in each case. The same compound registered a minimum inhibitory concentration (MIC) in data set [1] of 1.9 µM.

For the compound `O=C(N/N=C/c1cn(-c2ccc(Cl)c(Cl)c2)nn1)c1ccncc1`, the CC50 at 24 h in data set [2] and in data set [3] was above 1000 µg/mL in each case. In addition, the Ratio in data set [4] and in data set [5] was above 400 in each case. The minimal inhibitory concentration (MIC) in data set [1] turned out to be 6.9 µM.

For `O=C(N/N=C/c1cn(-c2cc(Cl)ccc2Cl)nn1)c1ccncc1`, the CC50 at 24 h in data set [2] and in data set [3] was above 1000 µg/mL each time. Further, the Ratio in data set [4] and in data set [5] was above 800 in each case. For the same compound, the minimum inhibitory concentration (MIC) in data set [1] was found to be 3.4 µM.

Regarding `COC(=O)c1cn(-c2cc(Cl)cc(Cl)c2)nn1`, the MIC in data set [1] is above 100 µg/mL.

The compound `FC(F)(F)c1cn(-c2cc(Cl)cc(Cl)c2)nn1` showed an MIC in data set [1] of 177 µM.

The compound `FCc1cn(-c2ccc(Cl)cc2)nn1` gave an MIC in data set [1] of 472 µM.

Take `FCc1cn(-c2cccc(Cl)c2)nn1`: it took 472 µM to inhibit growth in data set [1] (MIC).

In turn, `FCc1cn(-c2cc(Cl)cc(Cl)c2)nn1` showed a minimal inhibitory concentration (MIC) in data set [1] of 406 µM.

In data set [1], `N#Cc1ccc(-n2cc(CF)nn2)cc1` gave a minimal inhibitory concentration (MIC) above 100 µg/mL.

For the compound `N#Cc1cccc(-n2cc(CF)nn2)c1`, the MIC in data set [1] was above 100 µg/mL.

For `FCc1cn(-c2ccc(Br)cc2)nn1`, in data set [1], the minimum inhibitory concentration (MIC) is 390 µM.

As to `Nc1nnc(-c2cccc(-n3cc(C(F)F)nn3)c2)s1`, it took 340 µM to inhibit growth in data set [1] (MIC).

For `C=Cc1cn(-c2ccccc2)nn1`, the minimal inhibitory concentration (MIC) in data set [1] was above 100 µg/mL.

On to `C=Cc1cn(-c2ccc(Cl)cc2)nn1`, for which the minimal inhibitory concentration (MIC) in data set [1] amounted to 243 µM.

Turning to `C=Cc1cn(-c2ccc([N+](=O)[O-])cc2)nn1`, the MIC in data set [1] was above 100 µg/mL.

In turn, `C=Cc1cn(-c2ccc(OC)cc2)nn1` returned an MIC in data set [1] of 244 µM.

For `C=Cc1cn(-c2ccccc2OC)nn1`, the MIC in data set [1] was above 100 µg/mL.

With `C=Cc1cn(-c2ccc(Cl)c(Cl)c2)nn1`, in data set [1], the MIC is above 100 µg/mL.

On to `C=Cc1cn(-c2cc(Cl)ccc2Cl)nn1`, for which the CC50 at 24 h in data set [2] and in data set [3] was above 1000 µg/mL throughout. The Ratio in data set [4] and in data set [5] was above 321 throughout. The compound also came in with a minimum inhibitory concentration (MIC) in data set [1] of 13 µM.

For the compound `O=Cc1cn(-c2cccc(Cl)c2)nn1`, 121 µM was the least that counted as inhibitory in data set [1] (MIC).

In data set [1], `FC(F)c1cn(-c2cccc(Cl)c2)nn1` displayed an MIC above 100 µg/mL.

Regarding `N#Cc1cccc(-n2cc(C(F)F)nn2)c1`, the minimal inhibitory concentration (MIC) in data set [1] was determined as 114 µM.

As to `NNC(=O)c1ccncc1` [ISONIAZID], 0.437 µM was the least that counted as inhibitory in data set [1] (MIC).

Take `CO[C@H]1/C=C/O[C@@]2(C)Oc3c(C)c(O)c4c(O)c(c(/C=N/N5CCN(C)CC5)c(O)c4c3C2=O)NC(=O)/C(C)=C\C=C\[C@H](C)[C@H](O)[C@@H](C)[C@@H](O)[C@@H](C)[C@H](OC(C)=O)[C@@H]1C` [RIFAMPIN]: the MIC in data set [1] came out at 1.21 µM.
